Measurements taken from ChEMBL document CHEMBL5042517, “Discovery, X-ray Crystallography, and Anti-inflammatory Activity of Bromodomain-containing Protein 4 (BRD4) BD1 Inhibitors Targeting a Distinct New Binding Site” (J Med Chem, 2022).
Values after ≈ are worked out from the molar mass of the structure shown. Active and inactive are the calls of the source. No cut-off for these calls is given here.

Legend:
[1] = Clearance in rat at 10 mg/kg, iv; format: ADME, organism-based; settings: in vivo
[2] = tested on: SAEC; assay: Antiinflammatory activity in human SAEC assessed as decrease in H3K122Ac accumulation by immunofluorescence analysis; format: functional, cell-based
Method in brief: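 Immortalized human small airway epithelial cells stimulated with poly(I:C) at 10 μg/mL. H3K122Ac detected by immunofluorescence and quantified as fold change in total fluorescence intensity.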

[3] = molecular target: T1, Bromodomain-containing protein 4 (Homo sapiens, UniProt O60885)
[4] = tested on: Mus musculus; assay: Antiinflammatory activity in C57BL/6 mouse model of poly(I:C)-induced acute airway inflammation assessed as decrease in total cells level in BALF at 10 mg/kg, po administered 1 day prior to poly(I:C) stimulation; format: functional, organism-based
[5] = tested on: Bromodomain-containing protein 4 (Homo sapiens), O60885 [E151A]
[6] = molecular target: T1, Bromodomain-containing protein 4; remark: listed apart in the source
[7] = molecular target: T2, Bromodomain-containing protein 2 (Homo sapiens, UniProt P25440); assay: Binding affinity BRD2 BD1 (unknown origin) incubated for 1 hr by TR-FRET assay
Method in brief: (§1)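 Commercial TR-FRET kit with recombinant BRD2 bromodomain. Inhibitor at 0.01 nM–100 μM, 1 h at room temperature. Excitation 340 nm; 670/620 nm emission ratio read with 100 μs delay. IC50 from a four-parameter fit, mean of three runs.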

[8] = tested on: Mus musculus; assay: Antiinflammatory activity in C57BL/6 mouse model of poly(I:C)-induced acute airway inflammation assessed as decrease in neutrophils level in BALF at 10 mg/kg, po administered 1 day prior to poly(I:C) stimulation; format: functional, organism-based
[9] = tested on: Mus musculus; assay: Antiinflammatory activity in C57BL/6 mouse model of poly(I:C)-induced acute airway inflammation assessed as decrease in CIG5 gene expression in lung tissue at 10 mg/kg, po administered 1 day prior to poly(I:C) stimulation; format: functional, organism-based
[10] = Volume of distribution at steady state in rat at 10 mg/kg, iv; format: ADME, organism-based; settings: in vivo, read-out: Vdss
[11] = AUC (0 to t) in rat at 20 mg/kg, po; format: ADME, organism-based; set-up: dose 20 mg/kg; settings: in vivo
[12] = molecular target: T1, Bromodomain-containing protein 4; assay: Binding affinity to wild type human BRD4 BD2 (349 to 461 residues) expressed in bacterial competent cells assessed as increase in thermal stability by thermal shift assay
[13] = molecular target: T1, Bromodomain-containing protein 4; remark: listed apart in the source
[14] = tested on: Mus musculus; assay: Antiinflammatory activity in C57BL/6 mouse model of poly(I:C)-induced acute airway inflammation assessed as decrease in KC gene expression in lung tissue at 10 mg/kg, po administered 1 day prior to poly(I:C) stimulation; format: functional, organism-based
[15] = molecular target: CREB-binding protein (Homo sapiens, UniProt Q92793); assay: Binding affinity CBP (unknown origin) incubated for 1 hr by TR-FRET assay
[16] = tested on: Mus musculus; assay: Antiinflammatory activity in C57BL/6 mouse model of poly(I:C)-induced acute airway inflammation assessed as inhibition of neutrophilic inflammation around small sized airways at 10 mg/kg, po administered 1 day prior to poly(I:C) stimulation by H and E staining based analysis; format: functional; set-up: scale not given: the % may be the effect or the level left
[17] = tested on: Mus musculus; assay: Antiinflammatory activity in C57BL/6 mouse model of poly(I:C)-induced acute airway inflammation assessed as decrease in IL-6 level in BALF at 10 mg/kg, po administered 1 day prior to poly(I:C) stimulation; format: functional, organism-based
[18] = molecular target: T2, Bromodomain-containing protein 2; assay: Binding affinity BRD2 BD2 (unknown origin) incubated for 1 hr by TR-FRET assay; method in brief: as §1
[19] = molecular target: Bromodomain-containing protein 3 (Homo sapiens, UniProt Q15059); assay: Binding affinity BRD3 BD1 (unknown origin) incubated for 1 hr by TR-FRET assay
[20] = Half life in rat at 20 mg/kg, po; format: ADME, organism-based; settings: in vivo
[21] = molecular target: T1, Bromodomain-containing protein 4; remark: listed apart in the source
[22] = tested on: Mus musculus; assay: Antiinflammatory activity in C57BL/6 mouse model of poly(I:C)-induced acute airway inflammation assessed as decrease in ISG54 gene expression in lung tissue at 10 mg/kg, po administered 1 day prior to poly(I:C) stimulation; format: functional, organism-based
[23] = molecular target: T1, Bromodomain-containing protein 4; remark: listed apart in the source
[24] = molecular target: T1, Bromodomain-containing protein 4; assay: Binding affinity to wild type human BRD4 BD1 (42 to168 residues) expressed in bacterial competent cells assessed as increase in thermal stability by thermal shift assay
[25] = molecular target: T1, Bromodomain-containing protein 4; remark: listed apart in the source
[26] = Aqueous solubility of the compound after 24 hrs by HPLC analysis; format: physicochemical; settings: buffer
Method in brief: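 Compound suspended in water and shaken 24 h at 25 °C, then centrifuged and filtered. Supernatant analyzed by C18 reverse-phase HPLC with one-point calibration against solutions of known concentration.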

[27] = Cmax in rat at 20 mg/kg, po; format: ADME, organism-based; set-up: route oral, dose 20 mg/kg; settings: in vivo
[28] = molecular target: T1, Bromodomain-containing protein 4; remark: listed apart in the source
[29] = tested on: Mus musculus; assay: Antiinflammatory activity in C57BL/6 mouse model of poly(I:C)-induced acute airway inflammation assessed as decrease in MCP-1 level in BALF at 10 mg/kg, po administered 1 day prior to poly(I:C) stimulation; format: functional, organism-based
[30] = Half life in rat at 10 mg/kg, iv; format: ADME, organism-based; settings: in vivo
[31] = tested on: Bromodomain-containing protein 4 (Homo sapiens), O60885 [E151A]; remark: listed apart in the source
[32] = tested on: Bromodomain-containing protein 4 (Homo sapiens), O60885 [E151A]; remark: listed apart in the source
[33] = tested on: Mus musculus; assay: Antiinflammatory activity in C57BL/6 mouse model of poly(I:C)-induced acute airway inflammation assessed as inhibition of neutrophilic inflammation around medium sized airways at 10 mg/kg, po administered 1 day prior to poly(I:C) stimulation by H and E staining based analysis; format: functional; set-up: scale not given: the % may be the effect or the level left
[34] = tested on: Bromodomain-containing protein 4 (Homo sapiens), O60885 [E151A]; remark: listed apart in the source
[35] = tested on: Mus musculus; assay: Antiinflammatory activity in C57BL/6 mouse model of poly(I:C)-induced acute airway inflammation assessed as decrease in RANTES level in BALF at 10 mg/kg, po administered 1 day prior to poly(I:C) stimulation; format: functional, organism-based
[36] = tested on: Mus musculus; assay: Antiinflammatory activity in C57BL/6 mouse model of poly(I:C)-induced acute airway inflammation assessed as decrease in IL-6 gene expression in lung tissue at 10 mg/kg, po administered 1 day prior to poly(I:C) stimulation; format: functional, organism-based

T2 sequence (P25440 whole entry): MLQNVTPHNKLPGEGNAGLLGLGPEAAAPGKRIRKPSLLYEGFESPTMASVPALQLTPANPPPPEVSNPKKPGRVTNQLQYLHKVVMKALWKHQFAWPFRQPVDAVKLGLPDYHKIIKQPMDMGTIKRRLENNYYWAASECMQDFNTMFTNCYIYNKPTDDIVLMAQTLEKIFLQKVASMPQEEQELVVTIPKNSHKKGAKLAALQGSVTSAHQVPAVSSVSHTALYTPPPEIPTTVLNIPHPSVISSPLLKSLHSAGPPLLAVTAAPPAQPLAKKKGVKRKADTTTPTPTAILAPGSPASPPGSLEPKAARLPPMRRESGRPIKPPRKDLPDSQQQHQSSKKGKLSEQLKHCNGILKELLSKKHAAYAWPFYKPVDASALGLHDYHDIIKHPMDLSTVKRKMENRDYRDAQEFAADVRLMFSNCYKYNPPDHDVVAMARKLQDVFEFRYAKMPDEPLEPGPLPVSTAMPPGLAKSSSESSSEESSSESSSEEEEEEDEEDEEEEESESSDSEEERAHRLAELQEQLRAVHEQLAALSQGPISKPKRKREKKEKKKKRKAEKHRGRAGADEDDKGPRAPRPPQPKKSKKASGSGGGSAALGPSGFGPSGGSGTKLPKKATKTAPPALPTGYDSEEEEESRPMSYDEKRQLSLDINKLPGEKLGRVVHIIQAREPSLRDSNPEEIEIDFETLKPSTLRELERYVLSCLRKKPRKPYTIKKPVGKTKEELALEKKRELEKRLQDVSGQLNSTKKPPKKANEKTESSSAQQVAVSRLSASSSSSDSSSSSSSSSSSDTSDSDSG
Sequence of CREB-binding protein (Q92793 whole entry): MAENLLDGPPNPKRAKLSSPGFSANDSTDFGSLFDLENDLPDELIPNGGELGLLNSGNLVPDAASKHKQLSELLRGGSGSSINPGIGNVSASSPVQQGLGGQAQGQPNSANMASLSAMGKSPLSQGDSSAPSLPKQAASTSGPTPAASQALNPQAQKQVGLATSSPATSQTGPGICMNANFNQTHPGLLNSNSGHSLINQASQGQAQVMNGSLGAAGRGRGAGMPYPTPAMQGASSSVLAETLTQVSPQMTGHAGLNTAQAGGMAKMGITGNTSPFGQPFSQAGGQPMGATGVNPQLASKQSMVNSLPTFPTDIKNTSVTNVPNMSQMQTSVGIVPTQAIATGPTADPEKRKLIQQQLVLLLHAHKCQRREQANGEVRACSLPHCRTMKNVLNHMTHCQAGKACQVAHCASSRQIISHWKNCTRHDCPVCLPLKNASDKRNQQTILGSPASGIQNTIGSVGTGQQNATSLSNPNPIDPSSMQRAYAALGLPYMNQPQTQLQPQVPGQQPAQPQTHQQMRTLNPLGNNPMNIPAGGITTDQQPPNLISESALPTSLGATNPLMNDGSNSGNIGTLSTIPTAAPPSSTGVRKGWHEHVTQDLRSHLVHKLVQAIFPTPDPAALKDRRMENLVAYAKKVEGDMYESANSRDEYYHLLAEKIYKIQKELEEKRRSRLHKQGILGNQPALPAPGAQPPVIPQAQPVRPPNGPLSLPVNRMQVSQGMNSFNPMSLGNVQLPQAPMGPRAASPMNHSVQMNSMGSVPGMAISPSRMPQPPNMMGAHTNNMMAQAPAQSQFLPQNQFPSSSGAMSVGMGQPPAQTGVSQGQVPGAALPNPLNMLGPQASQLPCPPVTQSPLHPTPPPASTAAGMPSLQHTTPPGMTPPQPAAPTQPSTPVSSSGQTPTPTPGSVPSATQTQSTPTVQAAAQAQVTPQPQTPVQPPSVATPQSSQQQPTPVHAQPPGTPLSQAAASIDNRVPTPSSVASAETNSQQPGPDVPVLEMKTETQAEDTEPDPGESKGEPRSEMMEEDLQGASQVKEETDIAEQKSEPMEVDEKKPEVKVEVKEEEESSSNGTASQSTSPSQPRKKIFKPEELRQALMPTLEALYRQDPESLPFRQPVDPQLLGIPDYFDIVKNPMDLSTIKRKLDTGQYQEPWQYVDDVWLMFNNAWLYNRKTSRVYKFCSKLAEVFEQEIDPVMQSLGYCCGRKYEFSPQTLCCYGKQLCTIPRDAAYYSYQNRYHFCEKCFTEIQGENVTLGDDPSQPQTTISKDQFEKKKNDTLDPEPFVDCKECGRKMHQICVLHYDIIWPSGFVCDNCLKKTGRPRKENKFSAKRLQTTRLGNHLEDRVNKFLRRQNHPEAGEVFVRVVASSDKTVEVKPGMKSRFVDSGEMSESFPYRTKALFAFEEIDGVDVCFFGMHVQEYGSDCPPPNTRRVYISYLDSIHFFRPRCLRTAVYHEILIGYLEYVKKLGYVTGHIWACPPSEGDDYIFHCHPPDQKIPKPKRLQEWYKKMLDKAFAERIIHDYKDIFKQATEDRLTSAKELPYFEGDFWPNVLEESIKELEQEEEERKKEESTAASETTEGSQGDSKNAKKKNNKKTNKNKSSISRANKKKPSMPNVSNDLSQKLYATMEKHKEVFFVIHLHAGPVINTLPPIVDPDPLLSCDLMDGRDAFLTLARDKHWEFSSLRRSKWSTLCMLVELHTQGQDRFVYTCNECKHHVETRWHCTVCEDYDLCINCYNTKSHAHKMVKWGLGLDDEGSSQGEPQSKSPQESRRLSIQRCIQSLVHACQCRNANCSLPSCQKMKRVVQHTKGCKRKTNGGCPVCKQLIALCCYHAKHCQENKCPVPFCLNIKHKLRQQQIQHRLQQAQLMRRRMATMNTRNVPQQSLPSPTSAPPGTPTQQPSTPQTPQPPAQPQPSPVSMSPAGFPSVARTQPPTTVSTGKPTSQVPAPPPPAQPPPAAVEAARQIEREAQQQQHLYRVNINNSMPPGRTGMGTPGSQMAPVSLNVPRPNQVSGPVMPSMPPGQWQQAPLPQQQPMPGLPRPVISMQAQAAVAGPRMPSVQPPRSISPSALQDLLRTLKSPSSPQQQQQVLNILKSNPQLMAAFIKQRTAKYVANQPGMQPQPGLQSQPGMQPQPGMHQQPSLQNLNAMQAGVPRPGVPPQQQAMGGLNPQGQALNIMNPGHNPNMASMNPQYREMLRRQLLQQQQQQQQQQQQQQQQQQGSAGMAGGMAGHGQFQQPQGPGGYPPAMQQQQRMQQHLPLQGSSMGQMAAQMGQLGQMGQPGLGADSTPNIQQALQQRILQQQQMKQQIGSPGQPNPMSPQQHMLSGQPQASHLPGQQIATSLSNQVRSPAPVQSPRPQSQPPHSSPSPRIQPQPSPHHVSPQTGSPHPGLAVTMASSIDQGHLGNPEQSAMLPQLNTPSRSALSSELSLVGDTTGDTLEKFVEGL
Sequence of Bromodomain-containing protein 3 (Q15059 whole entry): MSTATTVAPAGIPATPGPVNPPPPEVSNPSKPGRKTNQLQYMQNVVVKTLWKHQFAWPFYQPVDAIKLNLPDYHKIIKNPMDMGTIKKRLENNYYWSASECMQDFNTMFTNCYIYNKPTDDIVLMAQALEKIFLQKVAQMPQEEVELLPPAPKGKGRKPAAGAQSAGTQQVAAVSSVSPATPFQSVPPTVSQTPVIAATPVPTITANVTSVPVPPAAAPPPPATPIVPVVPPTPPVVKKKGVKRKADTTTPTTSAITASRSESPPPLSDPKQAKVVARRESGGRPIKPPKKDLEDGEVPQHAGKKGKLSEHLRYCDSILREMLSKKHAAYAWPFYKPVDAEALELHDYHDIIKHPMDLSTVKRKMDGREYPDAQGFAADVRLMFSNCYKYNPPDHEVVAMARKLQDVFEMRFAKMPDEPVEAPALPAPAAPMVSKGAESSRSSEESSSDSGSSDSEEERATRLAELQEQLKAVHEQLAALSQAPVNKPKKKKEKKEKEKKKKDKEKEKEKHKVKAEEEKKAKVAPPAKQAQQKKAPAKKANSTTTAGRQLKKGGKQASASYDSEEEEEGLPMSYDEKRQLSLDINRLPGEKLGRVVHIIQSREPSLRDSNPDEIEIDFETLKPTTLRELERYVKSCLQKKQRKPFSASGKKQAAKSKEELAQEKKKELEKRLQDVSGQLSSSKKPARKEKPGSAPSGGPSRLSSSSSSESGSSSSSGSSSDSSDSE

For `O=C(Nc1ccc(C(F)(F)F)cc1)Nc1ccc(S(=O)(=O)N2CCC[C@H]2CN2CCOCC2)cc1`, the clearance [1] was 75 mL/min/kg, the Activity [2] was “Active” and the ΔTm [3] was 13.3 °C. The Activity [4] was “Active”, the ΔTm [5] was 0.1 °C and the ΔTm [6] was 0.8 °C. The IC50 [7] was 0.835 µM, the Activity [8] was “Active” and the Activity [9] was “inactive”. For the same molecule, the Vd [10] was 16 L/kg, the AUC(0-t) [11] was 602 ng·h/mL and the Activity [12] was “inactive”. The ΔTm [13] was 15.7 °C, the Activity [14] was “inactive” and the IC50 [15] was over 10 µM. The Activity [16] was 100%, the Activity [17] was “inactive” and the IC50 [18] was 1.31 µM. For the same molecule, the IC50 [19] was 2.18 µM, the half-life [20] was 3.7 h and the ΔTm [21] was 1.1 °C. The Activity [22] was “Active”, the ΔTm [23] was 0.9 °C and the Activity [24] was “Dose-Dependent Effect”. It also gave a ΔTm [25] of 0.7 °C, a solubility [26] of 3500 µg/mL (≈ 6.83 mM) and a Cmax [27] of 86.9 ng/mL. The ΔTm [28] was 5.8 °C, the Activity [29] was “inactive” and the half-life [30] was 2.5 h. It also gave a ΔTm [31] of 0.7 °C, a ΔTm [32] of 0.9 °C and an Activity [33] of 100%. The ΔTm [34] was 0.5 °C, the Activity [35] was “inactive” and the Activity [36] was “inactive”.
